# From PubChem
# Myeloid diff 2: myeloid differentiation induction. ER-HoxA9 myeloid progenitors, lysozyme-GFP differentiation, flow cytometry. calls only at 10 µM. actives 1% (n = 360,000);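 active = normalized GFP-positive differentiation at or above the plate's own cutoff, the solvent-only control mean plus 3 SD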;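 note: cells exposed to compound for four days before flow analysis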
# ABCB6 inh 2: inhibitors of human ABC transporter ABCB6 | K562-ABCB6 porphyrin accumulation, flow cytometry, 1 h; stronger effect = lower value | fluorescence ratio to DMSO, % at 10 µM | actives 0.19% (n = 360,000) | Q9NP58;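 active = fluorescence ratio to DMSO below 75%, the collection mean minus 3 SD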;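 note: signal is porphyrin accumulated inside mitochondria; 100% equals median channel fluorescence of DMSO control wells; lower ratio means ABCB6 inhibition with less porphyrin fluorescence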
# XiGFP reactiv: reactivates the inactive X chromosome in mouse fibroblasts; actives 0.055% (n = 360,000); XiGFP mouse fibroblasts, % GFP-positive cells imaging, 3 d; cells co-treated with 5-aza-dC sensitizer; scaled so ellipticine positive control = 100%; activation, % at 7.58 µM;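 active = mean normalized replicate activation at least 10% and every replicate at or above 10%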;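 note: 0% = median of on-plate neutral control wells and 100% = ellipticine 6 µM median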
#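 System: XiGFP fibroblasts, SV40-immortalized. Medium: DMEM plus 5-aza-dC sensitizer. Doses: single point. Timing: 3 d treatment, 15 min room-temperature fixation. Control set: ellipticine 6 µM.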
# Myeloid diff: promotes myeloid progenitor differentiation; shares compounds with Myeloid diff 2; ER-HoxA9 myeloid progenitors, GFP/Mac1 double-positive flow; calls only; actives 2% (n = 2,300);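 active = share of green or green-and-red cells above 9 and 9% in run 1 or 4 and 3% in run 2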
# GFP autofluor: flagged as fluorescent in myeloid differentiation counter-screen | shares compounds with Myeloid diff 2 | ER-HoxA9 myeloid progenitors, no estrogen, GFP autofluorescence flow cytometry; vehicle wells 0%, positive control 100% | fluorescence response, % (test concentration not listed) | actives 7.4% (n = 2,300) | AID 651707;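 active = over 5% cells positive for green fluorescent reporter, or over 2% positive for both it and APC stain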;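 note: range taken on the double positive population between DMSO and positive control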
# * marks the source's active call; other numbers are inactive results; i = inactive; nt = not tested or not shown; + = active, no number. The full list was thinned out, with hits kept by preference.
SMILES,Myeloid diff 2,ABCB6 inh 2,XiGFP reactiv,Myeloid diff,GFP autofluor
COc1cccc(CN2CC3(C2)[C@H](c2ccccc2)[C@H](CO)N3C(=O)Cc2ccccc2)c1,nt,nt,0.2,nt,nt
COC(=O)[C@H]1[C@H](CO)[C@H]2Cn3c(ccc(C4=CCCC4)c3=O)[C@@H]1N2Cc1ccccn1,nt,nt,0.1,nt,nt
COc1ccc2c(c1OC)CN1CCc3cc4c(cc3C1C2)OCO4 (stereo unspecified),i,110.0,0.4,i,0.3
O=C1CNC[C@H]2[C@@H](c3ccc(Br)cc3)[C@@H](CO)N12,nt,nt,0.1,nt,nt
CC1(C)C(c2ccccc2)=NC(c2cccnc2)N1O (stereo unspecified),+,91.0,nt,i,0.0
C=C1C[C@]2(O)[C@@]3(C)CCC(=O)C(C)(C)C3=C(O)C(=O)[C@@]2(C)[C@@H]2C(=O)O[C@@](C)(C(=O)OC)C(=O)[C@@]12C,+,101.0,nt,i,0.0
COC(=O)[C@@H]1[C@@H](CO)[C@@H]2Cn3c(ccc(-c4ccccc4F)c3=O)[C@H]1N2,nt,nt,0.0,nt,nt
O=C(/C=C/c1ccc2c(c1)OCO2)c1c(O)n(CCC2=CCCCC2)c(=O)[nH]c1=O,i,100.0,0.0,i,0.4
O=C(Cc1cccnc1)N1CCCCN2[C@H](CO)[C@H](c3ccc(/C=C/c4ccccc4)cc3)[C@H]2C1,nt,nt,0.2,nt,nt
COc1ccc(C#Cc2ccc([C@@H]3[C@H](CO)N4CCCCN(C(=O)Cc5cccnc5)C[C@@H]34)cc2)cc1,nt,nt,0.1,nt,nt
COc1ccc(/C=C/C(=O)c2c(O)n(CCC3=CCCCC3)c(=O)[nH]c2=O)cc1,i,91.0,0.1,nt,nt
COc1ccc2c(c1OC)CN1CCc3cc4c(cc3[C@H]1C2)OCO4,i,108.0,nt,nt,nt
O=C(Cc1ccccn1)N1CCCCN2[C@@H](CO)[C@H](c3ccc(-c4ccccc4)cc3)[C@@H]2C1,nt,nt,0.0,nt,nt
